# RBBP9 inhibitor: inhibitors of human serine hydrolase RBBP9; 220,000 tested, 0.2% active; inhibition, % at 7.94 µM; recombinant RBBP9, FP-Rh probe fluorescence polarization; AID 1515;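 active = inhibition above the campaign mean of all tested compounds plus 3 SD, cut at about 14% in these data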;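 also: plate controls were DMSO wells with RBBP9 for no effect and wells lacking RBBP9 protein for full effect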
#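 Test system – recombinant human RBBP9 · Input – RBBP9 2.5 µM in dispensing solution, pre-mixing · Medium – Tris buffer pH 8.0, NaCl, Pluronic · Schedule – preincubation 30 min plus labeling 45 min at 25 °C · Measured by – fluorescence polarization · Measure – % inhibition · Controls – DMSO and no-protein wells · Replicates – one well per compound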
# DNA FID counter: counter-screen for HCV NS3 helicase inhibitors: DNA intercalator displacement | AID 1845 | 290,000 tested, 0.17% active | inhibition, % at 7.9 µM | DNA fluorescent intercalator displacement, fluorescence; in the data active = inhibition above about 37%;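 also: 0% = vehicle and 100% = reference compound; higher means more ethidium bromide displaced from hairpin DNA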
# Wee1 stabilizer: inhibitors of human Wee1 degradation; P30291; HeLa Luc-Wee1K328M stability, luciferase luminescence; 100% = proteasome inhibitor MG132 effect; reporter increase, % at 5 µM; 220,000 tested, 1.2% active; AID 1321;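 active = activation above the mean of all tested compounds plus 3 SD, set per screening run, cut at about 8.8% in these data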;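 also: cells exposed to compound for 20 h before luminescence read; 0% = DMSO alone and 100% = MG132 at 30 µM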
# Target sequence (P30291 whole entry K328M): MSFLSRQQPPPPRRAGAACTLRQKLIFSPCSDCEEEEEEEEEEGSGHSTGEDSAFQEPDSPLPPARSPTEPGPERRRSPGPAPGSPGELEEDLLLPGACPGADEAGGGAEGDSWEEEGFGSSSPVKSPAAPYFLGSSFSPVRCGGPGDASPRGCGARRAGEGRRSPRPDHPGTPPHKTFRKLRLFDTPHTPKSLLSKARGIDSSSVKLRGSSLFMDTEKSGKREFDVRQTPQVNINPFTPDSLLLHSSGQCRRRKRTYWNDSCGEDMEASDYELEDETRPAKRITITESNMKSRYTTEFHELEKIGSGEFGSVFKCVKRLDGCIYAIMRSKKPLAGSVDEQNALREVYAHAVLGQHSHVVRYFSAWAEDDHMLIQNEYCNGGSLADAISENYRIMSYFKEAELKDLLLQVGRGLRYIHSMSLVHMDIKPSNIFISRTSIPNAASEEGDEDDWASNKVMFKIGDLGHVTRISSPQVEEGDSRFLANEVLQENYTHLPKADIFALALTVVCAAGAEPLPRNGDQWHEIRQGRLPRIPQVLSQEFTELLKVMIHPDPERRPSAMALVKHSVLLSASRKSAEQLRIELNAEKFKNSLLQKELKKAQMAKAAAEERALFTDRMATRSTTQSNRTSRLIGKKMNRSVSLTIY
# Rad51 HR inh: blocks human Rad51 in homologous recombination; Q06609; hRad51 DNA strand exchange, fluorescence dequenching; inhibition, % at 10 µM; 200,000 tested, 0.085% active; AID 1385;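 active = inhibition above 40% at the single screening dose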;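 also: 0% = DMSO control wells and 100% = blanks with heterologous ssDNA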
#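 Test system: preformed human Rad51 ssDNA filaments; also added: Donor/quencher-labelled 47-bp dsDNA substrate; doses: 10 µM final, single point; times: 37 °C 15-min filament assembly, 30-min compound preincubation, 15-min exchange; detection: FRET fluorescence dequenching, excitation 485 nm, emission 520 nm; read-out basis: Fluorescence-based percent inhibition, control- and blank-normalised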
# Wee1 degr conf: human Wee1 degradation inhibition, confirmation; shares compounds with Wee1 stabilizer; 1,100 tested, 4% active; HeLa Luc-Wee1K328M degradation, luminescence; vehicle 0%, proteasome-blocked wells 100%; activation, % at 5 µM; AID 1410; in the data active = activation above about 8.9%
# RBBP9 inh conf: confirmation of human RBBP9 inhibitors; shares compounds with RBBP9 inhibitor; recombinant RBBP9, FP-Rh probe fluorescence polarization; inhibition, % at 7.94 µM; 410 tested, 36% active;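 active = inhibition above the hit cutoff derived for the primary screen, cut at about 15% in these data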;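 also: 0% = RBBP9 with DMSO and 100% = wells lacking RBBP9 protein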
# The depositor's hits bear a star; . = not tested or not shown. Only some compounds are listed: those with a hit (about 1.2% of all), similar ones and a draw of the others.
SMILES,RBBP9 inhibitor,DNA FID counter,Wee1 stabilizer,Rad51 HR inh,Wee1 degr conf,others
CCOC(=O)NC(=O)/C(N=Nc1cc(C)cc(C)c1)=C(\C)O,-6.3,-5.7,-0.8,-12.3,.,
COc1cc(NCCCC(C)N)c2ncccc2c1 (configuration not stated),-6.1,8.5,29.4*,15.1,-0.1,
CC(=O)C(=Nc1ccccc1Cl)NNc1ccc(Cl)cc1,37.5*,-1.3,1.4,-7.0,.,RBBP9 inh conf=6.0
CCc1ccc(C2c3[nH]c4ccccc4c3CCN2C(=O)CNC(N)=O)cc1 (configuration not stated),-2.5,-20.7,22.8*,.,0.5,
C/C=C/c1cc(CN2CCN(c3ccccc3)CC2)c(O)c(OC)c1,-2.9,8.0,11.0*,-4.8,-5.5,
CCOC(=O)Cc1nn(C)c(=O)c2ccccc12,15.9*,-10.2,0.8,-0.6,.,RBBP9 inh conf=0.0
CN(C(=O)c1ccccc1)c1nc2ccccc2s1,-11.2,-5.4,13.3*,-7.2,-2.4,
C[C@H](O)[C@@H](C(=O)N1CCN(C(=O)OC(C)(C)C)CC1)n1cc(CCCCNC(=O)OC(C)(C)C)nn1,-6.1,-34.5,22.2*,7.1,-0.1,
COCCSc1nnc(NC(=O)c2ccc(NC(C)=O)cc2)s1,-9.7,-4.2,13.6*,-3.9,1.6,
CCc1cccc2c(C(=S)N3CCCC3)c[nH]c12,-6.3,2.7,14.3*,22.8,1.1,
Cc1ccc(/C=N/NC(=O)c2ccncc2)o1,-3.2,-5.2,13.4*,4.3,2.7,
N/C(=N\OC(=O)c1ccc(=O)n(Cc2ccc(Cl)cc2)c1)c1ccccn1,-7.6,-31.6,11.1*,10.5,0.4,
Cc1cccc2sc(N(CCCN(C)C)C(=O)c3sc4ccccc4c3Cl)nc12,-6.5,4.0,3.2,1.7,.,
COc1ccc(-n2nc([N+](=O)[O-])c(=NCCc3ccc(C)cc3)n2O)cc1,-1.4,-8.3,25.0*,28.9,3.7,
COc1cc(/C=C2\CCOC2=O)cc(OC)c1OC,2.1,-5.3,-0.5,-8.6,.,
CCC1Cc2c(nc3c4c(nc(N5CCOCC5)c(C#N)c24)NC(C)=N3)O1 (configuration not stated),-0.1,-0.6,-0.9,.,.,
O=C(NNC(=O)c1cnccn1)c1ccc(Cl)cc1,-5.9,0.2,-0.2,10.6,.,
COc1ccc(-c2nc3cc([N+](=O)[O-])ccc3o2)cc1,-6.4,0.5,14.2*,.,1.4,
O=C(N/N=C1\CC(c2ccccc2)Oc2ccccc21)c1cccnc1 (configuration not stated),-17.3,-9.6,12.2*,2.6,-0.4,
Cc1ccc2nc(-c3ccc(NC(=O)COC(=O)c4cncc(Br)c4)cc3)sc2c1,-7.4,-4.3,15.3*,-5.3,-3.1,
CCn1c(=O)c(C(=O)NCc2ccc(F)cc2)c(O)c2ccccc21,.,-4.4,.,.,.,
COCCC(=O)N1CCC(Oc2ccc(C(=O)N3CCCC(CCCO)C3)cc2)CC1 (configuration not stated),.,-38.9,.,.,.,
CCCC1=C(C(=O)OCC)C(c2cccnc2)n2nc(C)nc2N1 (configuration not stated),-0.5,-10.1,4.4,-8.3,.,
CCC(CNc1cc(OC)cc2cccnc12)NC1CCCCC1 (configuration not stated),8.4,10.3,-2.2,-45.7,.,
COc1cccc(/C=C/C(=O)c2cccc([N+](=O)[O-])c2)c1,3.8,5.5,4.0,-35.2,.,
SMILES,RBBP9 inhibitor,DNA FID counter,Wee1 stabilizer,Rad51 HR inh,Wee1 degr conf,others
O=C(c1ccc(Cl)cc1)C1CCCN(C(=O)c2csnn2)C1 (configuration not stated),8.2,-8.0,16.3*,18.0,0.1,
CS(=O)(=O)N1CCC(C(=O)NCc2ccc3c(c2)OCO3)CC1,2.0,2.0,1.7,.,.,
CC(/C=C/C=C/c1ccccc1)=N/NC(=O)c1ccc2c(c1)OCCO2,-0.1,-9.5,11.3*,-9.7,2.5,
CCN(CC)S(=O)(=O)c1ccc(C(=O)NCCc2ccccn2)cc1,6.7,-14.2,11.8*,5.1,9.3*,
Oc1ccc(Nc2nc3ccccc3nc2Nc2ccc(O)cc2)cc1,20.9*,3.8,2.2,-2.3,.,RBBP9 inh conf=36.8*
COC(=O)C1=C(N)Oc2cc(C)n(Cc3cccnc3)c(=O)c2C1c1ccccc1OC (configuration not stated),-3.4,-4.7,-1.3,-9.8,.,
